How the values were obtained:
Format in all cases: functional
[1] = system: Felis catus; assay: Orexigenic activity in cat assessed as food consumption at 0. 0312 mg/kg, po (reference value: 126 +/- 34 to 150 +/- 52 g)
[2] = system: Felis catus; assay: Orexigenic activity in cat assessed as food consumption at 0. 0312 mg/kg, po (reference value: 107 +/- 29 to 146 +/- 24 g)
[3] = system: Felis catus; assay: Orexigenic activity in cat assessed as food consumption at 0.25 mg/kg, po (reference value: 118 +/- 52 to 143 +/- 37 g)
[4] = system: Felis catus; assay: Orexigenic activity in cat assessed as food consumption at 0.0312 mg/kg, po (reference value: 126 +/- 26 to 155 +/- 33 g)
[5] = system: Felis catus; assay: Orexigenic activity in cat assessed as food consumption at 0. 25 mg/kg, po (reference value: 119 +/- 39 to 155 +/- 34 g)
[6] = system: Felis catus; assay: Orexigenic activity in cat assessed as food consumption at 0. 25 mg/kg, po (reference value: 114 +/- 25 to 147 +/- 42 g)
[7] = system: Cavia porcellus; assay: Antihistaminic activity against ip dosed Duncan-Harley guinea pig assessed as inhibition of histamine aerosol-induced bronchoconstriction compound administered 30 mins prior to histamine challenge
Method in brief: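 Guinea pigs of either sex, 200-300 g. Compound given ip as a suspension in 1% methylcellulose. 30 min later, 3-min exposure to histamine aerosol (0.5% base) in individual chambers, then 10 min observation. Dose range 0.031-6.25 mg/kg, 3-4 levels, 5-10 animals per level. ED50 is the dose protecting 50% from bronchoconstriction death, from log-dose regression.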

[8] = system: Felis catus; assay: Orexigenic activity in cat assessed as food consumption at 0. 25 mg/kg, po (reference value: 179 +/- 31 g)
[9] = system: Mus musculus; assay: Anticholinergic activity in po dosed CF-1 mouse assessed as dose required to increase pupil diameter to 1.5 micrometer after 1 hr
Method in brief: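 Female CF-1 mice dosed orally, five dose levels, ten mice per dose. Pupil diameter measured with an ocular micrometer 1 h after dosing. ED1.5 is the dose raising pupil diameter to 1.5 micrometer units, derived by regression of response on log dose (Finney).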

[10] = system: Rattus norvegicus; assay: Antiserotonin activity against po dosed Sprague-Dawley rat assessed as inhibition of serotonin-induced edema of right hind paw compound administered 1 hr prior to serotonin challenge
Method in brief: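 Male rats, 140-210 g, dosed orally 1 h before 5 µg serotonin (base) into the right hind paw; saline (0.05 mL) into the left paw. Feet removed and weighed 30 min later; percent inhibition of serotonin weight gain versus saline paw. Doses 0.156-80 mg/kg, 4-16 rats per dose. ED50 from log-dose regression.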

COc1ccc2c(c1)C(=C1CCN(C)CC1)c1ccccc1C=C2
Activity [1]: 131 g | Activity [2]: 115 g | Activity [3]: 143 g | Activity [4]: 110 g | Activity [5]: 140 g | Activity [6]: 134 g

CN1CCC(=C2c3ccccc3C=Cc3ccccc32)CC1 [CYPROHEPTADINE]
ED50 [7]: 0.077 mg/kg | Activity [8]: 220 g | ED [9]: 6 mg/kg | ED50 [10]: 0.24 mg/kg

Source: ChEMBL document CHEMBL3272264, “(+)- and (-)-3-Methoxycyproheptadine. A comparative evaluation of the antiserotonin, antihistaminic, anticholinergic, and orexigenic properties with cyproheptadine” (1977)
